From PubChem BioAssay
The source made the active and inactive calls.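 Rule for the calls, unless noted: active = inhibition of the reporter signal at or above 50%; inactive = inhibition below 50%.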

Experiments:
[1] = inhibitors of TNFa-induced NFkB p65 translocation, primary screen, imaging, HUVEC, MLSMR starter and 10KST1 sets (AID 438;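 active = inhibition above 20% together with a positive visual image hit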;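 note: compound added about 3h40 before a 20 min TNFalpha stimulation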;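 for inhibition: signal is the nuclear over cytoplasmic p65 intensity ratio per well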); conditions: HUVEC TNFa-induced p65 nuclear translocation; cell count: measured here: nuclei count (cytotoxicity indicator), at 2.08 µM; inhibition: at 2 µM, stronger effect = higher value, 0% TNFa-plus-vehicle, 100% no-TNFa wells
[2] = reduction of polyQ htt aggregates in cells – imaging, exon1htt(103Q)mCFP cells, high-content imaging, primary screen (AID 483;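 active = visual image review flags a hit and inhibition of aggregation exceeds 20%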;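 note: compound exposure lasted 3 days before fixation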;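 for nuclei count: percent of the per-plate median nuclei count of sample wells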); conditions: exon1htt(103Q)mCFP cell line, aggregate imaging, at 2 µM; inhibition of aggregation: stronger effect = higher value; nuclei count: measured here: cell count, toxicity
[3] = endothelial E-selectin expression blockers – imaging, HUVEC, immunofluorescence, MLSMR starter and 10KST1 sets, primary screen (AID 487;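 active = visually confirmed hit in the image check and inhibition above 20%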;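 for inhibition: signal is fraction of cell area covered by stained E-selectin grains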;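 for nuclei count: 100% = median nuclei count of all wells on the same plate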); conditions: HUVEC TNFalpha-induced E-selectin immunofluorescence imaging, at 2 µM; inhibition: stronger effect = higher value; nuclei count: measured here: cell number, toxicity
[4] = biological target: Voltage-gated potassium channel subunit beta-2 (Rattus norvegicus) (UniProt P62483); assay: inhibitors of rat Kvbeta2 reductase activity – biochemical, NADPH fluorescence, primary screen (AID 622;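 active = fluorescence slope higher than the sample average by over 3 SD, cut at about -0.22 in these data, passing the limit was not always enough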;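 note: slope of raw intensity against log time taken from 70 to 1610 s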); conditions: recombinant KvBeta, 4-cyanobenzaldehyde reduction, at 10 µM, stronger effect = higher value
Chain of Voltage-gated potassium channel subunit beta-2 (Rattus norvegicus) (P62483 whole entry, looked up): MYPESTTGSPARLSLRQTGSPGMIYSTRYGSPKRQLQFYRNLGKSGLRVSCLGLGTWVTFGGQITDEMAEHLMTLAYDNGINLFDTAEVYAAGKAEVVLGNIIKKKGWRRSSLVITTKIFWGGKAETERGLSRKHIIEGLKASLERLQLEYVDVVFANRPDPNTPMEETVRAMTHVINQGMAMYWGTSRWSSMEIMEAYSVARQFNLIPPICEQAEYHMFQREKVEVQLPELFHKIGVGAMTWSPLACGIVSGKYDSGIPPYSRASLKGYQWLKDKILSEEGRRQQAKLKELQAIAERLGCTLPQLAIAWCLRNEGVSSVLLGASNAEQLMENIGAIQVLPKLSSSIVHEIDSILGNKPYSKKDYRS

[5] = biological target: Voltage-gated potassium channel subunit beta-2 (Rattus norvegicus) (UniProt P62483); assay: enhancers of rat Kvbeta2 NADPH turnover – biochemical, NADPH fluorescence, primary screen (AID 623;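 active = NADPH fluorescence slope more negative than the mean of all samples by about 3 SD, 99.7% confidence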;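 note: fluorescence intensity change per second fitted from 20 to 320 s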); conditions: Recombinant KvBeta, NADPH fluorescence decrease slope, 10 min; at 10 µM; stronger effect = lower value
[6] = biological target: Muscarinic acetylcholine receptor M4 (Homo sapiens) (UniProt P08173); assay: M4-linked GIRK flux change, two-sided – cell-based, HEK293 M4/GIRK, thallium flux, BTC-AM, M4 allosteric agonist project, primary screen (AID 625;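 active = fluorescence slope after compound addition differing from the mean of all tested samples at 99.7% confidence, mostly higher but some lower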;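 note: thallium influx through GIRK channels coupled to M4 in HEK293 cells with BTC-AM dye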); conditions: at 10 µM, actives lie on both sides
Chain of Muscarinic acetylcholine receptor M4 (Homo sapiens) (P08173 whole entry, looked up): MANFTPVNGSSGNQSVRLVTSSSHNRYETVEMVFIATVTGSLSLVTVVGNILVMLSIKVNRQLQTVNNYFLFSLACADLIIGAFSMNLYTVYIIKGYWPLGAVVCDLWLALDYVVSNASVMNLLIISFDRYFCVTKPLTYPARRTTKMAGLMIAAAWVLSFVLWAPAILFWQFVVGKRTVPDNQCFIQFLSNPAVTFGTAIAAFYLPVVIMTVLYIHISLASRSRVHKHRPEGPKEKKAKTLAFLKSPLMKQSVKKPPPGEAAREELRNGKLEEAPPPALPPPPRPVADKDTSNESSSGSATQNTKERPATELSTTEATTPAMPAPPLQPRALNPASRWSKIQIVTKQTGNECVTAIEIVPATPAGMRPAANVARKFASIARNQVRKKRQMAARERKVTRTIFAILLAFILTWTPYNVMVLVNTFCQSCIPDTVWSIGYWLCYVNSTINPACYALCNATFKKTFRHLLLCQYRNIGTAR
In short: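 assay system = HEK293 cells with M4 receptor and GIRK channels | medium = pH 7.3 thallium assay buffer | doses = 10 µM final, single point | timing = cells overnight at 37 °C, BTC-AM loading 1 h, reads 2 min total | signal = BTC-AM fluorescence, 1 Hz kinetic reads | read-out = post-addition slope, 15–24 s, of baseline-normalized fluorescence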

[7] = blockers of RIG-like receptor reporter activation – cell-based, Sendai virus stimulus, luciferase, 10K MLSCN set, TLR/RLR signaling modifier project, primary screen (AID 602276;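 active = inhibition at or above 50% at 10 µM; inactive = inhibition below 50%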;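 note: firefly luciferase from ISG56 promoter only with Renilla not read in this screen; 0% = Sendai virus plus DMSO and 100% = medium plus DMSO without virus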); conditions: HEK293 RL24 IRF3 luciferase reporter, at 10 µM, stronger effect = higher value
[8] = TLR3 IRF3 reporter activation blockers – cell-based, poly I:C stimulus, luciferase, 10K MLSCN set, primary screen (AID 602277); conditions: HEK293-TLR3 RL24 IRF3 luciferase reporter, at 10 µM, stronger effect = higher value

Row | SMILES | cell count [1] | inhibition [1] | inhibition of aggregation [2] | nuclei count [2] | inhibition [3] | nuclei count [3] | fluorescence slope [4] | NADPH fluorescence slope [5] | fluorescence slope [6] | inhibition [7] | inhibition [8]
1 | CCn1c(=O)cc(SCC(=O)NCCN2CCN(Cc3ccccc3)CC2)c2ccccc21 | 478 | 4.3% (inactive) | 21.3% (inactive) | 93.3% | 14.7% (inactive) | 108% | -0.559 (inactive) | 3.3e-05 (inactive) | 0.00537 (inactive) | 16.8% (inactive) | 47.8% (inactive)
2 | O=C(Nc1cccc(F)c1)c1ccc2c(c1)OCO2 | 246 | -2.1% (inactive) | 31.8% (inactive) | 83.5% | 80.7% (active) | 85% | -0.597 (inactive) | 1.2e-05 (inactive) | 0.00384 (inactive) | -56.2% (inactive) | -121% (inactive)
3 | C[C@H](NC(=O)Nc1cccc(C(F)(F)F)c1)C(=O)O | 759 | 0.4% (inactive) | 14.4% (inactive) | 98% | -1.7% (inactive) | 92.5% | -0.547 (inactive) | 1.5e-05 (inactive) | 0.00427 (inactive) | 27.2% (inactive) | 22.6% (inactive)
4 | Cc1cc(=O)n(CC(C)C)c(O)c1C#N | 432 | 1.5% (inactive) | 9.1% (inactive) | 94.3% | -11.8% (inactive) | 109% | -0.581 (inactive) | -3.7e-05 (inactive) | 0.00407 (inactive) | 13% (inactive) | -7.21% (inactive)
5 | C1=CC2CC1CC2CN1CCN(c2ccccc2)CC1 (stereo not drawn) | 411 | 1.5% (inactive) | -19.6% (inactive) | 114% | -37.7% (inactive) | 100% | -0.479 (inactive) | -2.1e-05 (inactive) | 0.00448 (inactive) | 2.18% (inactive) | 4.2% (inactive)
6 | O=C(CSc1ncccn1)c1ccccc1Br | 483 | 2.9% (inactive) | 0.9% (inactive) | 114% | 1.5% (inactive) | 103% | -0.582 (inactive) | -0.000119 (inactive) | 0.00475 (inactive) | -24.3% (inactive) | -65.9% (inactive)
7 | CCCCNC(=O)CN(C1CCCCC1)S(C)(=O)=O | 422 | 1.2% (inactive) | -3.6% (inactive) | 99.8% | -22.8% (inactive) | 103% | -0.551 (inactive) | 1.8e-07 (inactive) | 0.0049 (inactive) | 16.6% (inactive) | 14.9% (inactive)
8 | CN(C)S(=O)(=O)c1ccc2c(c1)C(CC(=O)O)OC2=O (stereo not drawn) | 616 | 2.3% (inactive) | 13.2% (inactive) | 109% | 27.5% (inactive) | 105% | -0.511 (inactive) | 0.000172 (inactive) | 0.00625 (inactive) | 17.3% (inactive) | 26.3% (inactive)
9 | CCNS(=O)(=O)c1ccc(S(=O)(=O)N(Cc2ccccn2)C2CCCCC2)cc1 | 579 | 3.8% (inactive) | 6.6% (inactive) | 108% | -3.6% (inactive) | 100% | -0.348 (inactive) | -6.9e-05 (inactive) | 0.00588 (inactive) | 12.3% (inactive) | 40.2% (inactive)
10 | CCc1cc2ccc(C)cc2nc1SCC(=O)N1CCN(C(=O)c2ccco2)CC1 | 431 | 4.8% (inactive) | 15.4% (inactive) | 106% | -49.1% (inactive) | 119% | -0.504 (inactive) | -0.000145 (inactive) | 0.00487 (inactive) | 11.9% (inactive) | 5.95% (inactive)
11 | CC(=O)C1=C(O)C(=O)N(Cc2ccco2)C1c1ccc(F)cc1 (stereo not drawn) | 381 | 4.3% (inactive) | -7.7% (inactive) | 92.3% | 21.9% (inactive) | 98% | -0.576 (inactive) | 1e-05 (inactive) | 0.00555 (inactive) | 2% (inactive) | 0.393% (inactive)
12 | O=C(Nc1c(-c2ccccc2)nc2ccccn12)c1ccco1 | 466 | -7.2% (inactive) | 8.4% (inactive) | 103% | 13.2% (inactive) | 109% | -0.56 (inactive) | 4.7e-05 (inactive) | 0.00475 (inactive) | -7.17% (inactive) | -12.7% (inactive)
13 | COc1ccc(-n2nc(C(=O)Nc3ccc4c(c3)OCO4)c3c4ccccc4n(C)c3c2=O)cc1 | 218 | 4.3% (inactive) | -21.9% (inactive) | 47.3% | -66% (inactive) | 97.1% | -0.566 (inactive) | 4e-06 (inactive) | 0.0112 (active) | 10.3% (inactive) | 24.3% (inactive)
14 | COc1ccccc1NC(=O)C1CC(=O)N(c2ccc(F)cc2)C1 (stereo not drawn) | 402 | 4.5% (inactive) | 13.8% (inactive) | 101% | -46.4% (inactive) | 110% | -0.583 (inactive) | -9.7e-05 (inactive) | 0.00373 (inactive) | -15.4% (inactive) | -26.4% (inactive)
15 | [O-][n+]1c2c(nn1-c1ccccc1Cl)-c1nonc1CC2 | 593 | -26.9% (inactive) | -16.7% (inactive) | 112% | -1.8% (inactive) | 95% | -0.351 (inactive) | -7.7e-05 (inactive) | 0.00719 (inactive) | 12% (inactive) | 5.67% (inactive)
16 | COc1ccc(CCNC(=O)COc2ccc(S(=O)(=O)N3CCOCC3)cc2)cc1 | 588 | -17.6% (inactive) | 10.7% (inactive) | 88.7% | 11.7% (inactive) | 116% | -0.32 (inactive) | -4.1e-05 (inactive) | 0.00641 (inactive) | 12.7% (inactive) | 23% (inactive)
17 | Cc1cc(/N=C/N(C)C)on1 | 522 | 1.5% (inactive) | 3.5% (inactive) | 104% | -19.3% (inactive) | 104% | -0.586 (inactive) | -4.7e-05 (inactive) | 0.00679 (inactive) | 19% (inactive) | 16% (inactive)
18 | COC(=O)C1=C(C)OC(N)=C(C#N)C1c1ccccc1 (stereo not drawn) | 428 | 1.7% (inactive) | 5.6% (inactive) | 114% | -73.1% (inactive) | 116% | -0.568 (inactive) | -6.5e-06 (inactive) | 0.0048 (inactive) | 11.5% (inactive) | 16.7% (inactive)
19 | Cc1nc(-c2ccc(NC(=O)c3cccs3)cc2)cs1 | 369 | -3.7% (inactive) | 20.1% (inactive) | 105% | -0.4% (inactive) | 109% | -0.427 (inactive) | -4.1e-05 (inactive) | 0.005 (inactive) | -23.5% (inactive) | -96.4% (inactive)
20 | CC(=O)N1C(=O)C2(Nc3ccccc3N2)c2ccccc21 | 406 | -4.3% (inactive) | 6.4% (inactive) | 108% | 20.6% (inactive) | 108% | -0.283 (inactive) | -1.3e-05 (inactive) | 0.00603 (inactive) | -8.46% (inactive) | 9.54% (inactive)
21 | Cc1nn(Cc2ccccc2Cl)c(C)c1NC(=O)C1C2CCC(O2)C1C(=O)O (stereo not drawn) | 625 | 7.7% (inactive) | 0.3% (inactive) | 101% | 16.3% (inactive) | 96.3% | -0.494 (inactive) | -3.1e-05 (inactive) | 0.00475 (inactive) | -10.5% (inactive) | -23.8% (inactive)
22 | COC(=O)C1CCN(C(=O)CSc2nnc(-c3ccncc3)o2)CC1 | 682 | -6.4% (inactive) | 22.4% (inactive) | 59.8% | -9.5% (inactive) | 109% | -0.57 (inactive) | -5.5e-05 (inactive) | 0.0106 (inactive) | -9.36% (inactive) | -15.6% (inactive)
23 | CC(=O)c1c(NCCc2ccccc2)cc(C)oc1=O | 577 | 8.2% (inactive) | 8.3% (inactive) | 104% | -32.4% (inactive) | 106% | -0.259 (inactive) | -2.2e-05 (inactive) | 0.00739 (inactive) | -1.27% (inactive) | 11% (inactive)
24 | CC(n1cnnn1)C12CC3CC(CC(C3)C1)C2 (stereo not drawn) | 555 | 1.3% (inactive) | 0.3% (inactive) | 106% | 16.7% (inactive) | 114% | -0.495 (inactive) | 0.000168 (inactive) | 0.00589 (inactive) | 16.5% (inactive) | 32.3% (inactive)
25 | COc1ccc(N2CCN(C(=O)CSc3ncnc4c3cnn4-c3ccccc3C)CC2)cc1 | 543 | 2.1% (inactive) | -6.1% (inactive) | 120% | -60.3% (inactive) | 159% | -0.506 (inactive) | -3.3e-06 (inactive) | 0.0046 (inactive) | 10.5% (inactive) | 15.1% (inactive)
26 | O=c1ccn(Cc2ccccc2Cl)cc1 | 440 | 3% (inactive) | 1.3% (inactive) | 102% | 0.1% (inactive) | 131% | -0.426 (inactive) | -4e-05 (inactive) | 0.00507 (inactive) | 15.6% (inactive) | 14.2% (inactive)
27 | Oc1ccc2[nH]cnc2c1CN1CCCCC1 | 405 | 2.2% (inactive) | 5.5% (inactive) | 88.7% | 8% (inactive) | 95.1% | -0.569 (inactive) | -0.000119 (inactive) | 0.00526 (inactive) | 15.4% (inactive) | 25.1% (inactive)
28 | CCC(=O)N1CCc2cc(Br)cc(S(=O)(=O)N3CCCCCC3)c21 | 434 | -3.9% (inactive) | 34.8% (inactive) | 65.9% | 13.2% (inactive) | 99.9% | -0.54 (inactive) | -5.4e-06 (inactive) | 0.00616 (inactive) | 7.37% (inactive) | 12.3% (inactive)
